Active and inactive are the calls of the source. No cut-off for these calls is given here.

One data set relates to MCF7. The experiment in a line: Cytotoxicity against human MCF7 cells assessed as reduction in cell viability measured after 48 hrs by CCK-8 assay. Conditions: MCF7, 48 h. The class given is functional, cell-based. The method in brief: (§1)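 CCK-8 viability: cells grown in RPMI-1640 with 10% FBS, 1×10^4 per well, attached 24 h, then medium replaced with fresh medium containing a range of compound concentrations for 48 h at 37 °C, 5% CO2. CCK-8 added 3 h, absorbance 450 nm; vehicle control set as 100%. IC50 by nonlinear regression, mean ± SD, at least two experiments in triplicate.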
On the technique in general: Tetrazolium dyes change colour on reduction, which living cells bring about.

Data set [1] can be described thus: Cytotoxicity against human MCF-10A cells assessed as reduction in cell viability measured after 48 hrs by CCK-8 assay. The format is toxicity, cell-based. The method in brief:
as §1

Data set [2] relates to PC-3. The experiment in a line: Cytotoxicity against human PC-3 cells assessed as reduction in cell viability measured after 48 hrs by CCK-8 assay. The class given is functional, cell-based. Conditions: PC-3, 48 h. The method in brief:
as §1

A short description of data set [3]: Cytotoxicity against human PNT2 cells assessed as reduction in cell viability measured after 48 hrs by CCK-8 assay. The format is toxicity, cell-based. In outline:
as §1

The test system of another data set is OVCAR-3. The experiment in a line: Cytotoxicity against human OVCAR-3 cells assessed as reduction in cell viability measured after 48 hrs by CCK-8 assay. The class given is functional, cell-based. Conditions: OVCAR-3, 48 h. The method in brief:
as §1

The nature of data set [4]: Selectivity index, ratio of IC50 for cytotoxicity against human MCF-10A cells to IC50 for cytotoxicity against human MCF7 cells. The class given is toxicity, cell-based. Conditions: MCF-10A cells versus MCF7 cells, read-out: Ratio IC50. In outline: (§2)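 CCK-8 was added for 3 h and A450 read, with vehicle set as 100% viability. IC50 was fitted by nonlinear regression from ≥2 experiments in triplicate. SI = normal-cell IC50 divided by the matched cancer-cell IC50.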

Data set [5] can be described thus: Selectivity index, ratio of IC50 for cytotoxicity against human PNT2 cells to IC50 for cytotoxicity against human PC-3 cells. The format is toxicity, cell-based. Conditions: PNT2 cells versus PC-3 cells, read-out: Ratio IC50. The method in brief: as §2
In data set [6] the test system is PC-3. The experiment in a line: Induction of nitric oxide production in human PC-3 cells assessed as nitrite level at 100 uM measured after 12 to 48 hrs by Griess assay. The format is functional. Conditions: time 12-48 hrs. In outline:
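PC3 cells were seeded at 1×10^4 per well and grown 24 h, then moved to serum-free RPMI with 100 μM compound for 12, 24 or 48 h at 37 °C. Supernatant was mixed with 1% sulfanilamide in 2.5% H3PO4 (10 min, dark), then 0.1% NED (10 min, 37 °C), and A540 was read. Nitrite was calculated from a NaNO2 curve (0–100 μM). Controls were DMSO and SNP 100 μM. Data from ≥3 independent experiments in triplicate, mean ± SD.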
Background: The Griess reaction detects nitrite, a stable product of nitric oxide.

The subject of data set [7] is PC-3. As to the kind of experiment: Cytotoxicity against human PC-3 cells assessed as reduction in cell viability at 0.05 uM measured after 24 hrs by SRB assay. The format is functional, cell-based. In outline: (§3)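 SRB assay: PC3 seeded 1×10^4 per well, after 24 h exposed 24 h at 37 °C, 5% CO2 with or without 1 mM N-acetyl-L-cysteine; vehicle 0.1% DMSO. Fixed with 15% TCA at 4 °C for 1 h, dried, stained 0.4% sulforhodamine B, dye solubilized in 10 mM Tris, absorbance 540 nm; ANOVA/Tukey.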
A general note: Sulforhodamine B stains cellular protein and so reports cell mass.

For data set [8], the system named is PC-3. The experiment in a line: Cytotoxicity against human PC-3 cells assessed as reduction in cell viability at 0.05 uM measured after 24 hrs in presence of antioxidant N-acetyl-L-cysteine by SRB assay. The format is functional, cell-based. The method in brief:
as §3

The subject of data set [9] is PC-3. As to the kind of experiment: Cytotoxicity against human PC-3 cells assessed as reduction in cell viability at 0.24 uM measured after 24 hrs by SRB assay. The class given is functional, cell-based. In outline: as §3
The subject of data set [10] is PC-3. As to the kind of experiment: Cytotoxicity against human PC-3 cells assessed as reduction in cell viability at 0.24 uM measured after 24 hrs in presence of antioxidant N-acetyl-L-cysteine by SRB assay. The format is functional, cell-based. In outline: as §3

Consider `COc1cc(/C=C/C(=O)N2CCC=CC2=O)cc(OC)c1OC` [PIPLARTINE], for which the IC50 (in general, the concentration that gives 50% inhibition) in the data set on MCF7 stood at 5.4 µM; in the data set on PC-3 [2], 5.6 µM; in the data set with OVCAR-3, 3.5 µM. In addition, the IC50 at 48 h was determined as 5.3 µM in data set [1] and 8.5 µM in data set [3]. For the same molecule, the selectivity ratio in data set [4] came to 1; in [5] it was 1.5.

As to `O=S(=O)(c1ccccc1)c1c(OCCCCCCCCCCCCO)no[n+]1[O-]`, the figures for the IC50 in the data set on MCF7, in the data set with PC-3 [2] and with OVCAR-3 were 4.3 µM, 0.13 µM and 0.04 µM, respectively. For the same molecule, the IC50 at 48 h in [1] was found to be 14.8 µM; in data set [3], 17.6 µM. The selectivity ratio in [4] was found to be 3.4; in [5], 137. Also, the Activity in the data set on PC-3 [6] came out at 3.2 µM. In addition, the result in the data set with PC-3 [7] was Active. Also, the outcome in the data set on PC-3 [8] was inactive.

Turning to `O=S(=O)(c1ccccc1)c1c(OCCCO)no[n+]1[O-]`, the IC50 was found to be 2.1 µM in the data set with MCF7, 7.2 µM in the data set with PC-3 [2] and 3.3 µM in the data set on OVCAR-3. In addition, the IC50 at 48 h came to 1.8 µM in [1] and 1.9 µM in data set [3]. Further, the selectivity ratio in data set [4] was determined as 0.9; in data set [5] it was 0.3. Moreover, the Activity with PC-3 [6] turned out to be 3.2 µM. For the same molecule, the outcome in the data set with PC-3 [9] was Active. The result in the data set on PC-3 [10] was inactive.

For `COc1cc(/C=C/C(=O)N2CCC=CC2=O)cc(OC)c1OCCCCCCOc1no[n+]([O-])c1S(=O)(=O)c1ccccc1`, the figures for the IC50 in the data set with MCF7, with PC-3 [2] and in the data set with OVCAR-3 were 1.1 µM, 0.13 µM and 0.3 µM, respectively. Further, the concentration for half-maximal inhibition (IC50) at 48 h was 3.6 µM in [1] and 3.3 µM in data set [3]. Also, the selectivity ratio in [4] turned out to be 3.1; in data set [5], 26.2. Further, the Activity in the data set on PC-3 [6] was determined as 23.5 µM.

Consider `O=S(=O)(c1ccccc1)c1c(OCCCCCCO)no[n+]1[O-]`, for which the IC50 with MCF7 is 2 µM; in the data set on PC-3 [2], 3.8 µM; with OVCAR-3 it was 2.2 µM. Moreover, the IC50 at 48 h worked out at 1.7 µM in [1] and 12.9 µM in data set [3]. Further, the selectivity ratio came out at 0.9 in data set [4] and 3.4 in [5]. Further, the Activity in the data set with PC-3 [6] is 3.2 µM.

These data come from ChEMBL document CHEMBL6134784, “Furoxan-piplartine hybrids as effective NO donors and ROS inducers in PC3 cancer cells: design, synthesis, and biological evaluation” (RSC Med Chem, 2024).
